Experimental data from ChEMBL document CHEMBL4732030, “Aloe-emodin derived azoles as a new structural type of potential antibacterial agents: design, synthesis, and evaluation of the action on membrane, DNA, and MRSA DNA isomerase” (RSC Med Chem, 2021).
Values after ≈ are worked out from the molar mass of the structure shown.

test system: Pseudomonas aeruginosa; assay: Antibacterial activity against Pseudomonas aeruginosa ATCC 27853 assessed as inhibition of bacterial growth after 24 hrs by microbroth dilution method; assay type: functional
How it was run: (§1)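 Bacterial inoculum set to 1×10^5 CFU with sterile saline. Test agents and reference drugs, from DMSO stocks, diluted in Mueller-Hinton broth to 512, 256, 128, 64, 32, 16, 8, 4, 2, 1 and 0.5 µg/mL. Inoculated dilutions incubated 37 °C for 24 h.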

SMILES | MIC [µg/mL]
O=C1c2cccc(O)c2C(=O)c2c(O)cc(CSc3nc4ccccc4[nH]3)cc21 | 64 (≈ 159 µM)
O=C1c2cccc(O)c2C(=O)c2c(O)cc(CCl)cc21 | 32 (≈ 111 µM)
CCn1cc(C(=O)O)c(=O)c2cc(F)c(N3CCNCC3)cc21 [NORFLOXACIN] | 2 (≈ 6.26 µM)
O=C1c2cccc(O)c2C(=O)c2c(O)cc(Cn3cnc([N+](=O)[O-])c3)cc21 | 32 (≈ 87.6 µM)
CCc1nc2ccccc2n1Cc1cc(O)c2c(c1)C(=O)c1cccc(O)c1C2=O | 64 (≈ 161 µM)

test system: Staphylococcus aureus; assay: Antibacterial activity against Staphylococcus aureus ATCC 25923 assessed as inhibition of bacterial growth after 24 hrs by microbroth dilution method; assay type: functional; how it was run: as §1

SMILES | MIC [µg/mL]
O=C1c2cccc(O)c2C(=O)c2c(O)cc(CSc3nc4ccccc4[nH]3)cc21 | 128 (≈ 318 µM)
O=C1c2cccc(O)c2C(=O)c2c(O)cc(CCl)cc21 | 64 (≈ 222 µM)
CCn1cc(C(=O)O)c(=O)c2cc(F)c(N3CCNCC3)cc21 [NORFLOXACIN] | 1 (≈ 3.13 µM)
O=C1c2cccc(O)c2C(=O)c2c(O)cc(Cn3cnc([N+](=O)[O-])c3)cc21 | 16 (≈ 43.8 µM)
CCc1nc2ccccc2n1Cc1cc(O)c2c(c1)C(=O)c1cccc(O)c1C2=O | 128 (≈ 321 µM)

test system: Escherichia coli; assay: Antibacterial activity against Escherichia coli assessed as inhibition of bacterial growth after 24 hrs by microbroth dilution method; assay type: functional; how it was run: as §1

SMILES | MIC [µg/mL]
O=C1c2cccc(O)c2C(=O)c2c(O)cc(CSc3nc4ccccc4[nH]3)cc21 | 64 (≈ 159 µM)
O=C1c2cccc(O)c2C(=O)c2c(O)cc(CCl)cc21 | 128 (≈ 443 µM)
CCn1cc(C(=O)O)c(=O)c2cc(F)c(N3CCNCC3)cc21 [NORFLOXACIN] | 16 (≈ 50.1 µM)
O=C1c2cccc(O)c2C(=O)c2c(O)cc(Cn3cnc([N+](=O)[O-])c3)cc21 | 64 (≈ 175 µM)
CCc1nc2ccccc2n1Cc1cc(O)c2c(c1)C(=O)c1cccc(O)c1C2=O | 64 (≈ 161 µM)

test system: Klebsiella pneumoniae; assay: Antibacterial activity against Klebsiella pneumoniae assessed as inhibition of bacterial growth after 24 hrs by microbroth dilution method; assay type: functional; how it was run: as §1

SMILES | MIC [µg/mL]
O=C1c2cccc(O)c2C(=O)c2c(O)cc(CSc3nc4ccccc4[nH]3)cc21 | 64 (≈ 159 µM)
O=C1c2cccc(O)c2C(=O)c2c(O)cc(CCl)cc21 | 32 (≈ 111 µM)
CCn1cc(C(=O)O)c(=O)c2cc(F)c(N3CCNCC3)cc21 [NORFLOXACIN] | 4 (≈ 12.5 µM)
O=C1c2cccc(O)c2C(=O)c2c(O)cc(Cn3cnc([N+](=O)[O-])c3)cc21 | 128 (≈ 350 µM)
CCc1nc2ccccc2n1Cc1cc(O)c2c(c1)C(=O)c1cccc(O)c1C2=O | 64 (≈ 161 µM)

test system: Staphylococcus aureus; assay: Antibacterial activity against methicillin resistant Staphylococcus aureus assessed as inhibition of bacterial growth after 24 hrs by microbroth dilution method; assay type: functional
How it was run: (§2)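 Inoculum adjusted in sterile saline to 1×10^5 CFU. Compounds dissolved in DMSO as stock, then diluted in Mueller-Hinton broth as a two-fold series from 512 to 0.5 µg/mL (11 levels). Inoculated dilutions incubated at 37 °C for 24 h, and the MIC recorded.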

SMILES | MIC [µg/mL]
O=C1c2cccc(O)c2C(=O)c2c(O)cc(CSc3nc4ccccc4[nH]3)cc21 | 32 (≈ 79.5 µM)
O=C1c2cccc(O)c2C(=O)c2c(O)cc(CCl)cc21 | 32 (≈ 111 µM)
CCn1cc(C(=O)O)c(=O)c2cc(F)c(N3CCNCC3)cc21 [NORFLOXACIN] | 8 (≈ 25.1 µM)
O=C1c2cccc(O)c2C(=O)c2c(O)cc(Cn3cnc([N+](=O)[O-])c3)cc21 | 64 (≈ 175 µM)
CCc1nc2ccccc2n1Cc1cc(O)c2c(c1)C(=O)c1cccc(O)c1C2=O | 64 (≈ 161 µM)

test system: Staphylococcus aureus; assay: Antibacterial activity against Staphylococcus aureus assessed as inhibition of bacterial growth after 24 hrs by microbroth dilution method; assay type: functional; how it was run: as §1

SMILES | MIC [µg/mL]
O=C1c2cccc(O)c2C(=O)c2c(O)cc(CSc3nc4ccccc4[nH]3)cc21 | 4 (≈ 9.94 µM)
O=C1c2cccc(O)c2C(=O)c2c(O)cc(CCl)cc21 | 64 (≈ 222 µM)
CCn1cc(C(=O)O)c(=O)c2cc(F)c(N3CCNCC3)cc21 [NORFLOXACIN] | 8 (≈ 25.1 µM)
O=C1c2cccc(O)c2C(=O)c2c(O)cc(Cn3cnc([N+](=O)[O-])c3)cc21 | 16 (≈ 43.8 µM)
CCc1nc2ccccc2n1Cc1cc(O)c2c(c1)C(=O)c1cccc(O)c1C2=O | 64 (≈ 161 µM)

test system: Staphylococcus aureus; assay: Antibacterial activity against Staphylococcus aureus ATCC 29213 assessed as inhibition of bacterial growth after 24 hrs by microbroth dilution method; assay type: functional; how it was run: as §2

SMILES | MIC [µg/mL]
O=C1c2cccc(O)c2C(=O)c2c(O)cc(CSc3nc4ccccc4[nH]3)cc21 | 16 (≈ 39.8 µM)
O=C1c2cccc(O)c2C(=O)c2c(O)cc(CCl)cc21 | 128 (≈ 443 µM)
CCn1cc(C(=O)O)c(=O)c2cc(F)c(N3CCNCC3)cc21 [NORFLOXACIN] | 1 (≈ 3.13 µM)
O=C1c2cccc(O)c2C(=O)c2c(O)cc(Cn3cnc([N+](=O)[O-])c3)cc21 | 16 (≈ 43.8 µM)
CCc1nc2ccccc2n1Cc1cc(O)c2c(c1)C(=O)c1cccc(O)c1C2=O | 64 (≈ 161 µM)

test system: Escherichia coli; assay: Antibacterial activity against Escherichia coli ATCC 25922 assessed as inhibition of bacterial growth after 24 hrs by microbroth dilution method; assay type: functional; how it was run: as §1

SMILES | MIC [µg/mL]
O=C1c2cccc(O)c2C(=O)c2c(O)cc(CSc3nc4ccccc4[nH]3)cc21 | 128 (≈ 318 µM)
O=C1c2cccc(O)c2C(=O)c2c(O)cc(CCl)cc21 | 32 (≈ 111 µM)
CCn1cc(C(=O)O)c(=O)c2cc(F)c(N3CCNCC3)cc21 [NORFLOXACIN] | 8 (≈ 25.1 µM)
O=C1c2cccc(O)c2C(=O)c2c(O)cc(Cn3cnc([N+](=O)[O-])c3)cc21 | 32 (≈ 87.6 µM)
CCc1nc2ccccc2n1Cc1cc(O)c2c(c1)C(=O)c1cccc(O)c1C2=O | 32 (≈ 80.3 µM)

test system: Acinetobacter baumannii; assay: Antibacterial activity against Acinetobacter baumannii assessed as inhibition of bacterial growth after 24 hrs by microbroth dilution method; assay type: functional; how it was run: as §1

SMILES | MIC [µg/mL]
O=C1c2cccc(O)c2C(=O)c2c(O)cc(CSc3nc4ccccc4[nH]3)cc21 | 16 (≈ 39.8 µM)
O=C1c2cccc(O)c2C(=O)c2c(O)cc(CCl)cc21 | 64 (≈ 222 µM)
CCn1cc(C(=O)O)c(=O)c2cc(F)c(N3CCNCC3)cc21 [NORFLOXACIN] | 0.5 (≈ 1.57 µM)
O=C1c2cccc(O)c2C(=O)c2c(O)cc(Cn3cnc([N+](=O)[O-])c3)cc21 | 32 (≈ 87.6 µM)
CCc1nc2ccccc2n1Cc1cc(O)c2c(c1)C(=O)c1cccc(O)c1C2=O | 64 (≈ 161 µM)

test system: Enterococcus faecalis; assay: Antibacterial activity against Enterococcus faecalis assessed as inhibition of bacterial growth after 24 hrs by microbroth dilution method; assay type: functional; how it was run: as §1

SMILES | MIC [µg/mL]
O=C1c2cccc(O)c2C(=O)c2c(O)cc(CSc3nc4ccccc4[nH]3)cc21 | 32 (≈ 79.5 µM)
O=C1c2cccc(O)c2C(=O)c2c(O)cc(CCl)cc21 | 256 (≈ 887 µM)
CCn1cc(C(=O)O)c(=O)c2cc(F)c(N3CCNCC3)cc21 [NORFLOXACIN] | 32 (≈ 100 µM)
O=C1c2cccc(O)c2C(=O)c2c(O)cc(Cn3cnc([N+](=O)[O-])c3)cc21 | 128 (≈ 350 µM)
CCc1nc2ccccc2n1Cc1cc(O)c2c(c1)C(=O)c1cccc(O)c1C2=O | 16 (≈ 40.2 µM)

test system: Pseudomonas aeruginosa; assay: Antibacterial activity against Pseudomonas aeruginosa assessed as inhibition of bacterial growth after 24 hrs by microbroth dilution method; assay type: functional; how it was run: as §1

SMILES | MIC [µg/mL]
O=C1c2cccc(O)c2C(=O)c2c(O)cc(CSc3nc4ccccc4[nH]3)cc21 | 128 (≈ 318 µM)
O=C1c2cccc(O)c2C(=O)c2c(O)cc(CCl)cc21 | 64 (≈ 222 µM)
CCn1cc(C(=O)O)c(=O)c2cc(F)c(N3CCNCC3)cc21 [NORFLOXACIN] | 8 (≈ 25.1 µM)
O=C1c2cccc(O)c2C(=O)c2c(O)cc(Cn3cnc([N+](=O)[O-])c3)cc21 | 64 (≈ 175 µM)
CCc1nc2ccccc2n1Cc1cc(O)c2c(c1)C(=O)c1cccc(O)c1C2=O | 64 (≈ 161 µM)
